# From PubChem BioAssay
# NR3A LBD binder: NR3A (human) ligand-binding domain modulation; NR3A LBD differential scanning fluorimetry, Tm shift; 0% = protein alone, 100% = glycine-bound protein; Tm shift relative to glycine control, % at 25 µM; hit rate 2.5% among 340,000;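 active = melting temperature shift of at least 10% of the positive control shift, at one fixed dose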
# ATG4B inhibitor: inhibitors of human ATG4B cysteine protease; hit rate 0.51% among 340,000; inhibition, % at 8.33 µM; ATG4B cleavage of LC3-PLA2, NBD-HPC fluorescence, 1 h; AID 504462; Q9Y4P1; in the data active = inhibition above about 40%
# Target sequence (Q9Y4P1 whole entry, looked up): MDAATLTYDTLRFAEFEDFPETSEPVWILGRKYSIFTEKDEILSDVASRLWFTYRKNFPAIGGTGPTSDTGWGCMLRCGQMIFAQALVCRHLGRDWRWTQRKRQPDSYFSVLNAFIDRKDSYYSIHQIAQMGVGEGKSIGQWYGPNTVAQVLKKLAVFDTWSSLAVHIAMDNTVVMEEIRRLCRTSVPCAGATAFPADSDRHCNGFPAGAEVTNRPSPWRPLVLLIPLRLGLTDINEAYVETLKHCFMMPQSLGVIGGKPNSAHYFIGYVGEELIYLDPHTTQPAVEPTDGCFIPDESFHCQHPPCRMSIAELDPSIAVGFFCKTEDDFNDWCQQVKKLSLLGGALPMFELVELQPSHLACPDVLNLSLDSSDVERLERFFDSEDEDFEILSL
# UCH37 DUB inh: blocks the human deubiquitinase UCH37; AID 588478; hit rate 0.33% among 330,000; purified proteasome/UCH37, Ub-AMC cleavage fluorescence; inhibition, % (concentration not given with the values);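 active = mean inhibition over replicate wells above about 20%, limit read from the data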;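 note: 0% = compound-free wells with enzyme and 100% = wells lacking proteasome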
#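 Material: human UCH37 enzyme supplied as purified proteasome complex. Measure: % inhibition of Ub-AMC cleavage fluorescence. Medium: pH 7.4 Tris-HCl (50 mM) with ovalbumin, ATP-MgCl2, DTT. Times: 30 min preincubation with enzyme, 25 min cleavage at room temperature. Detection: AMC fluorescence intensity at 355/460 nm.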
# NadD inh: blocks S. aureus nicotinate mononucleotide adenylyltransferase. hit rate 0.78% among 360,000. AID 602399. inhibition, % at 20 µM. purified NadD enzyme, colorimetric absorbance read-out; in the data active = inhibition above about 26%
# SENP1 FRET inh: SENP1 (human) catalytic domain inhibition. inhibition, % at 10 µM. Q9P0U3. AID 624204. recombinant SENP1 catalytic domain, CyPet-SUMO1-YPet FRET cleavage. hit rate 0.21% among 360,000;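 active = inhibition at least 30% at 10 µM, raw YFP signal under a set limit, fluorescence ratio 0.5 to 1.5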;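 note: 0% = enzyme with DMSO and 100% = no enzyme wells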
# Target sequence (Q9P0U3 419-644 limits assumed): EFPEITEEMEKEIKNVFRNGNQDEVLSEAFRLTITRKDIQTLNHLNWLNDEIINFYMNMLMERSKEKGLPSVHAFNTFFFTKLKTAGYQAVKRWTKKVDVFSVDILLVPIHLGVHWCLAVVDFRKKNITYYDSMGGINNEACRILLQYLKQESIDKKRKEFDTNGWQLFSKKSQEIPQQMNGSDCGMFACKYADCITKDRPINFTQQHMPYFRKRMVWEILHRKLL
#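 System: Recombinant human SENP1 catalytic domain, His6-tagged | Incubation: Enzyme reaction for 50 min at room temperature, dark | Medium: Tris pH 8 with BME, BSA, NP40 and catalase | Also added: 25 nM SUMO1 FRET substrate | Compound: 10 µM single point, 0.5% DMSO | Measured by: FRET fluorescence in CFP and YFP emission channels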
# NadD conf: NadD (S. aureus) inhibition, single concentration confirmation; shares compounds with NadD inh; inhibition, % at 20 µM; hit rate 13% among 2,000; purified S. aureus NadD, colorimetric enzyme assay; in the data active = inhibition mostly above about 42%, no sharp cut-off; inactive = mostly below about 42%
# * = called active by the depositor; x = no result shown. Shown are actives, neighbours in structure and some others; about 3.6% of the full set was active somewhere.
SMILES,NR3A LBD binder,ATG4B inhibitor,UCH37 DUB inh,NadD inh,SENP1 FRET inh,NadD conf
NCCCC[C@@H]1NC(=O)c2cc([N+](=O)[O-])cc(I)c2SC[C@@H](C(N)=O)NC(=O)[C@H](Cc2ccc(O)cc2)NC1=O,-6,-2,0,42*,3,6
CCOc1ccc(CCN2C(=O)C(=O)N([C@@H](CC(C)C)CN3CCC[C@H]3CN3C(=O)C(=O)NC[C@@H]3Cc3ccccc3)C[C@@H]2Cc2ccccc2)cc1,x,x,x,34*,2,38
O=C(Cc1csc(Nc2nc(=S)[nH]c3ccccc23)n1)N1CCN(c2cccc(Cl)c2)CC1,2,2,4,55*,-37,8
Cc1cccc(N2CC(C(=O)Nc3nnc(SCC(=O)Nc4cc(C)on4)s3)CC2=O)c1 (configuration not stated),6,1,6,74*,0,0
Cc1ccc(C(=O)OCC(=O)Nc2sc3c(c2C#N)CCCCC3)cc1NC(=O)c1ccco1,0,-8,-1,36*,-4,12
Cc1ncc(CO)c2c1Oc1nc(-c3ccccc3)nc(SCC(=O)Nc3cccc(O)c3)c1C2,7,4,5,43*,-7,39*
CCN(CC)c1ccc(/C=N/NC(=O)c2nnn(-c3nonc3N)c2-c2ccc(C)cc2)cc1,4,-4,x,47*,-24,25
Cc1cccc(N2CCN(C(=O)c3ccc4nc(-c5ccco5)c(-c5ccco5)nc4c3)CC2C)c1 (configuration not stated),-8,-7,-22,42*,-19,8
Clc1ccccc1CN1CCN(N=C/C=C/c2ccco2)CC1,x,x,8,x,x,x
CCOC(=O)C1=C(CCc2ccccc2)NC(=O)NC1c1cccc([N+](=O)[O-])c1 (configuration not stated),-4,-12,5,4,1,x
CC(C)(C)c1cc[n+](-c2[nH]c(=O)sc2C=NNC([S-])=Nc2ccccc2)cc1,x,x,14,x,x,x
Cc1ccc(C)c(Cn2nnc3c(=O)[nH]c(C4CCN(S(=O)(=O)c5ccc(S(=O)(=O)N(C)C)cc5)CC4)nc32)c1,4,-5,3,46*,1,9
NS(=O)(=O)c1ccc(N/N=C/c2cn(-c3ccccc3)nc2-c2cccs2)c([N+](=O)[O-])c1,3,-8,x,36*,5,-6
O=C(/C=C/c1ccco1)Nc1ccc(-c2nc3ccccc3[nH]2)cc1,30*,7,-12,34*,-16,3
COc1cc(OC)cc(C(=O)Oc2ccc(/C=N/Nc3nc4ccccc4s3)cc2OC)c1,18*,15,x,37*,-19,10
CCN(CC)C(=O)CSc1ncnc2c(-c3cccs3)nsc12,-2,8,-61,34*,-25,56*
O=C(Nc1cccnc1)Nc1ccccc1Cl,2,8,-2,-3,0,x
NC(=S)Nc1cccc2cccnc12,0,-3,3,-9,1,x
Cc1ccc(CNC(=O)c2ccc(N3CCC4(CC3)CC(c3cccc(Br)c3)=NO4)c(NC(=O)c3cccc(C)c3)c2)cc1,0,1,1,36*,1,1
CCOC(=O)c1ccc(Nc2nc(C(=O)OCC)nc3ccccc23)cc1,-2,1,-7,-5,1,x
CCOc1ccc(NC(=S)NC23CC4CC(CC(C4)C2)C3)cc1,-5,0,x,-1,2,x
FC(F)Oc1ccc(NC(=S)NNc2ccnc3cc(Cl)ccc23)cc1,4,4,9,32*,-6,18
Cc1ccc(-n2[nH]c(C)c(C=Nc3ccc(S(=O)(=O)Nc4nccs4)cc3)c2=O)cc1C,15*,19,7,42*,4,52*
O=C(N/N=C/c1sc(N2CCOCC2)nc1-c1ccccc1)c1ccccc1Cl,-3,-4,x,-1,-91,x
O=[N+]([O-])c1ccccc1/C=C/C=Nn1c(-c2ccc(Cl)cc2)n[nH]c1=S,x,x,3,x,x,x
SMILES,NR3A LBD binder,ATG4B inhibitor,UCH37 DUB inh,NadD inh,SENP1 FRET inh,NadD conf
CN(CC(=O)Nc1ccc(Cl)cc1)C(=O)c1ccc(NS(=O)(=O)c2ccc3[nH]c(=O)[nH]c3c2)cc1,-3,-2,5,-3,1,x
O=C(Cc1cccc([N+](=O)[O-])c1)Nc1cccc(C(=O)N2CCOCC2)c1,1,0,-1,-7,1,x
Cc1cccc(N2CC(C(=O)Nc3nnc(SCC(=O)Nc4nccs4)s3)CC2=O)c1 (configuration not stated),1,-4,-1,62*,0,7
COc1ccc(-n2c(=S)[nH]c3sc(-c4ccccc4)cc3c2=O)c(OC)c1,0,-4,14,4,0,x
O=c1cc(O)c2sc(Nc3ccc(Cl)c(F)c3)nc2[nH]1,1,14,7,38*,-61,8
COC(=O)c1cc2occc2n1CC(=O)Nc1ccc(OC)c(OC)c1,-4,2,0,-6,-1,x
COc1ccccc1Nc1ncc(-c2cccs2)s1,0,-1,3,40*,23,18
CN(CC1COCCO1)C(=O)c1cc(COc2c(F)cccc2F)on1 (configuration not stated),3,14,3,-3,3,x
O=C(c1ccc2c(=O)n(Cc3ccco3)c(=S)[nH]c2c1)N1CCN(c2ccccc2)CC1,2,-16,1,28*,-1,24
O=S(=O)(c1cccc(NC(=S)N2CCN(c3ccc(F)cc3)CC2)c1)C(F)F,-4,-22,0,1,3,x
CC1C(=NO)CC(c2ccco2)NC1c1ccco1 (configuration not stated),x,x,3,x,x,x
S=C(NN=Cc1ccccc1Cl)Nc1cccc(Cl)c1Cl,x,x,7,x,x,x
COc1ccc(/C=C/C(=O)NCC(=O)N/N=C/c2cc(Br)ccc2OCc2ccccc2)cc1,0,-3,x,28*,3,-1
CC(=NNC(=O)c1ccc(Cn2cccn2)o1)c1cccc(NC(=O)c2ccncc2)c1,x,x,1,x,x,x
CCCC(=NNC(=O)c1nnn(-c2nonc2N)c1CN1CCCCC1)c1ccccc1,x,x,2,x,x,x
Cc1ccc(S(=O)(=O)NN=Cc2ccc(OCC(=O)N3CCOCC3)cc2)cc1,x,x,3,x,x,x
Cc1cc2nc(-c3ccc(SCC(=O)N4CCc5ccccc54)nc3)[nH]c2cc1C,25*,-24,-63,33*,-8,4
CCn1nc(C)c(C=NNC(=O)Cn2nccc2C)c1C,x,x,2,x,x,x
